What was measured:
[1] = tested on: Mus musculus; test: AUC (0 to infinity) in Por lox/lox wild type mouse at 2.5 mg/kg, po treated 10 days after 40 mg/kg, ip 3-methylcholanthrene administration by liquid chromatography-tandem mass spectrometry; assay type: ADME, organism-based, Plasma; conditions: in vivo, 240 h
Outline: (§1)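 Adult male mice (n = 3): Por lox/lox wild type, or RCN (Por lox/lox plus Cre under CYP1A1 promoter). Pretreated i.p. in corn oil with either 3-MC 40 mg/kg as a single dose, or BNF 80 mg/kg daily for 4 days. After 10 days, oral dosing at 2.5 mg/kg. Serial tail-vein blood was analysed by LC-MS/MS for parent drug; mean ± SD.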

[2] = AUC (0 to infinity) in liver Por deleted-reductase conditional null mouse at 2.5 mg/kg, po treated 10 days after 40 mg/kg, ip 3-methylcholanthrene administration by liquid chromatography-tandem mass spectrometry; assay type: ADME, organism-based; conditions: in vivo; outline: as §1
[3] = AUC (0 to last) in Por lox/lox wild type mouse at 2.5 mg/kg, po treated 10 days after 40 mg/kg, ip 3-methylcholanthrene administration by liquid chromatography-tandem mass spectrometry; assay type: ADME, organism-based; conditions: plasma; outline: as §1
[4] = AUC (0 to last) in liver Por deleted-reductase conditional null mouse at 2.5 mg/kg, po treated 10 days after 40 mg/kg, ip 3-methylcholanthrene administration by liquid chromatography-tandem mass spectrometry; assay type: ADME, organism-based; conditions: in vivo; outline: as §1
[5] = Cmax in Por lox/lox wild type mouse at 2.5 mg/kg, po treated 10 days after 40 mg/kg, ip 3-methylcholanthrene administration by liquid chromatography-tandem mass spectrometry; assay type: ADME, organism-based; conditions: in vivo; outline: as §1
[6] = Cmax in liver Por deleted-reductase conditional null mouse at 2.5 mg/kg, po treated 10 days after 40 mg/kg, ip 3-methylcholanthrene administration by liquid chromatography-tandem mass spectrometry; assay type: ADME, organism-based; conditions: in vivo; outline: as §1
[7] = Clearance in liver Por deleted-reductase conditional null mouse at 2.5 mg/kg, po treated 10 days after 40 mg/kg, ip 3-methylcholanthrene administration by liquid chromatography-tandem mass spectrometry; assay type: ADME, organism-based; conditions: in vivo; outline: as §1
[8] = AUC (0 to infinity) in Por lox/lox wild type mouse at 2.5 mg/kg, po treated 10 days after 80 mg/kg, ip beta-naphthoflavone administration by liquid chromatography-tandem mass spectrometry; assay type: ADME, organism-based; conditions: plasma; outline: as §1
[9] = AUC (0 to infinity) in liver and gut Por deleted-reductase conditional null mouse at 2.5 mg/kg, po treated 10 days after 80 mg/kg, ip beta-naphthoflavone administration by liquid chromatography-tandem mass spectrometry; assay type: ADME, organism-based; conditions: in vivo; outline: as §1
[10] = AUC (0 to last) in Por lox/lox wild type mouse at 2.5 mg/kg, po treated 10 days after 80 mg/kg, ip beta-naphthoflavone administration by liquid chromatography-tandem mass spectrometry; assay type: ADME, organism-based; conditions: plasma; outline: as §1
[11] = AUC (0 to last) in liver and gut Por deleted-reductase conditional null mouse at 2.5 mg/kg, po treated 10 days after 80 mg/kg, ip beta-naphthoflavone administration by liquid chromatography-tandem mass spectrometry; assay type: ADME, organism-based; conditions: in vivo; outline: as §1
[12] = Cmax in Por lox/lox wild type mouse at 2.5 mg/kg, po treated 10 days after 80 mg/kg, ip beta-naphthoflavone administration by liquid chromatography-tandem mass spectrometry; assay type: ADME, organism-based; conditions: in vivo; outline: as §1
[13] = Cmax in liver and gut Por deleted-reductase conditional null mouse at 2.5 mg/kg, po treated 10 days after 80 mg/kg, ip beta-naphthoflavone administration by liquid chromatography-tandem mass spectrometry; assay type: ADME, organism-based; conditions: in vivo; outline: as §1
[14] = Clearance in Por lox/lox wild type mouse at 2.5 mg/kg, po treated 10 days after 80 mg/kg, ip beta-naphthoflavone administration by liquid chromatography-tandem mass spectrometry; assay type: ADME, organism-based; conditions: in vivo; outline: as §1
[15] = Clearance in liver and gut Por deleted-reductase conditional null mouse at 2.5 mg/kg, po treated 10 days after 80 mg/kg, ip beta-naphthoflavone administration by liquid chromatography-tandem mass spectrometry; assay type: ADME, organism-based; conditions: in vivo; outline: as §1
[16] = in vivo; conditions: mouse, po, 2.5 mg/kg
[17] = in vivo; conditions: mouse, po, 2.5 mg/kg; remark: listed apart in the source
[18] = in vivo; conditions: mouse, po, 2.5 mg/kg; remark: listed apart in the source
[19] = in vivo; conditions: mouse, po, 2.5 mg/kg; remark: listed apart in the source

Cc1ncc2n1-c1ccc(Cl)cc1C(c1ccccc1F)=NC2 [MIDAZOLAM]
AUC [1]: 8.7 µg·min/mL | AUC(0-inf) [2]: 2250 ng·h/mL | AUC(0-t) at 240 h [3]: 125 ng·h/mL | AUC(0-t) at 240 h [4]: 2100 ng·h/mL | Cmax [5]: 110 ng/mL | Cmax [6]: 900 ng/mL | CL/F [7]: 26.8 mL/min/kg | AUC(0-inf) [8]: 278 ng·h/mL | AUC(0-inf) [9]: 5830 ng·h/mL | AUC(0-t) at 240 h [10]: 228 ng·h/mL | AUC(0-t) at 240 h [11]: 5520 ng·h/mL | Cmax [12]: 140 ng/mL | Cmax [13]: 2300 ng/mL | CL/F [14]: 180 mL/min/kg | CL/F [15]: 9.3 mL/min/kg | half-life at 240 h [16]: 1.13 h | half-life at 240 h [17]: 2.13 h | half-life at 240 h [18]: 1.92 h | half-life at 240 h [19]: 1.9 h
